Results as given in ChEMBL document CHEMBL4673342, “Lipid-Lowering Activities of Cucurbitacins Isolated from Trichosanthes cucumeroides and Their Synthetic Derivatives” (2020).
Calls of active or inactive are those of the source. The calls are words filed in the database; no cut-off is given here.

Legend:
[1] = Induction of […] uptake in human HepG2 cells assessed as fold change at 5 uM by DIL probe based fluorescence assay; type: functional
How it was run: (§1)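 HepG2 cells (passages 4–11) in DMEM/10% FBS were treated with DMSO or compound at 5 µM, then given DiI-labelled human plasma LDL (20 µg/mL) for 3 h at 37 °C in the dark. After ice-cold PBS/0.4% albumin rinses, cell-bound dye was extracted with isopropanol and fluorescence read at 520–578 nm. Uptake rate is relative to DMSO. Positive control nagilactone B at 5 µM; n = 3.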

HepG2 [2] = experiment: Down regulation of PCSK9 protein expression in human HepG2 cells by Western blot analysis; type: functional, cell-based; settings: dose 1-20 µM
How it was run: (§2)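 HepG2 cells were cultured 12 h, then held a further 24 h in medium with 2% LPDS. Cells were treated with compound across a concentration range, lysed with protease/phosphatase inhibitors, and 30 µg protein was run on 8% SDS-PAGE and blotted to PVDF. Membranes were blocked in 5% milk and probed overnight at 4 °C for LDLR or PCSK9. Mean ± SEM, n ≥ 5.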

HepG2 [3] = experiment: Upregulation of LDLR protein expression in human HepG2 cells by Western blot analysis; type: functional, cell-based; settings: dose 1-20 µM; how it was run: as §2
HepG2 [4] = experiment: Induction of […] uptake in human HepG2 cells at 5 uM by DIL probe based fluorescence assay; type: functional, cell-based; how it was run: as §1

Q: Which “fold change (FC)” value [1] does the source give for `CC(C)c1oc(=O)cc2c1[C@@H](O)[C@H]1OC(=O)[C@@]3(C)C[C@@H](O)[C@@H](O)[C@@]2(C)C13` (stereo partly drawn) here?
A: 2.07

Q: With `CC(=O)OC(C)(C)/C=C/C(=O)[C@](C)(O)[C@H]1[C@H](O)C[C@@]2(C)[C@@H]3[C@@H](O)C=C4[C@@H](CC(=O)[C@@H](O)C4(C)C)[C@]3(C)C(=O)C[C@]12C` as the compound, how does the Activity (HepG2 [2]) read?
A: Dose-dependent effect

Q: And the Activity (HepG2 [3])?
A: Dose-dependent effect

Q: For `CC(=O)[C@H]1[C@H](O)C[C@@]2(C)[C@@H]3CC=C4[C@@H](CC(=O)[C@@H](O)C4(C)C)[C@]3(C)C(=O)C[C@]12C`, which Activity (HepG2 [2]) is on record?
A: Dose-dependent effect

Q: And the “fold change (FC)” value [1]?
A: 2.53

Q: And the Activity (HepG2 [3])?
A: Dose-dependent effect

Q: For `CC(=O)O[C@H]1C(=O)C[C@@H]2C(=CC[C@@H]3[C@@]2(C)C(=O)C[C@]2(C)[C@@H]([C@@](C)(O)C(=O)CCC(C)(C)OC(C)=O)[C@H](O)C[C@@]32C)C1(C)C`, which Activity (HepG2 [4]) is on record?
A: inactive

Q: Which Activity (HepG2 [4]) does the source give for `CC(=O)OC(C)(C)[C@@H](O)CC(=O)[C@](C)(O)[C@H]1[C@H](O)C[C@@]2(C)[C@@H]3[C@@H](O)C=C4[C@@H](CC(=O)[C@@H](O)C4(C)C)[C@]3(C)C(=O)C[C@]12C` here?
A: Active
